GI50 and Activity data for 18 compounds are collected here from ChEMBL document CHEMBL1795256, “Synthesis and biological evaluation of novel aliphatic amido-quaternary ammonium salts for anticancer chemotherapy: part I” (2011).

The structures appear in SMILES notation. Active and inactive are the calls of the source. The rule behind the calls is not given here.

In one experiment the test system is PC-3. Put plainly: Growth inhibition of human PC3 cells by sulforhodamine B assay. It is filed as functional.
A further experiment has as its system NUGC-3. Put plainly: Growth inhibition of human NUGC3 cells by sulforhodamine B assay. It is filed as functional. (In general: Sulforhodamine B stains cellular protein and so reports cell mass.)
Another experiment relates to MDA-MB-231. Put plainly: Growth inhibition of human MDA-MB-231 cells by sulforhodamine B assay. It is filed as functional.
Another experiment relates to ACHN. Description: Growth inhibition of human ACHN cells by sulforhodamine B assay. It is filed as functional.
The subject of another experiment is HCT-15. Put plainly: Growth inhibition of human HCT15 cells by sulforhodamine B assay. It is filed as functional.
The subject of a further experiment is NCI-H23. Put plainly: Growth inhibition of human NCI-H23 cells by sulforhodamine B assay. It is filed as functional.
In experiment [1] the target is Rho-related GTP-binding protein RhoB (Homo sapiens) (UniProt P62745). Description: Transactivation of RhoB expressed in human HeLa cells at 5 uM by dual renilla/firefly luciferase reporter assay. It is filed as cell-based. In outline:
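HeLa cells at 75–90% confluence were transiently cotransfected with a pGL2 firefly luciferase plasmid driven by the RhoB promoter (empty pGL2 vector as comparison) plus pRL-SV40 Renilla luciferase. Luciferase activity was measured after compound exposure in a dual-luciferase reporter read-out.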

Chain of Rho-related GTP-binding protein RhoB (Homo sapiens) (P62745 whole entry): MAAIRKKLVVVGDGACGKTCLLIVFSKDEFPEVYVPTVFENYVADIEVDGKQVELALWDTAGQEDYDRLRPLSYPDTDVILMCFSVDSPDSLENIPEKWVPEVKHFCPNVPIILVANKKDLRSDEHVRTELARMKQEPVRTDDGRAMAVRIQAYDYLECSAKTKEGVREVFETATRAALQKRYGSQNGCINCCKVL

`C=CC[N+]1(C)CCN(C(=O)CCCCCCCCCCCCCCCCCCCCC)CC1`: the GI50 (as a rule, the concentration at which growth is held to half of that of the control) in the experiment on PC-3 was determined as 960 nM; in the experiment with NUGC-3, 1530 nM; with MDA-MB-231 it was 3160 nM; in the experiment with ACHN, 2370 nM; in the experiment on HCT-15 it was 2130 nM; with NCI-H23 it was 3070 nM.

For `C=CC[N+]1(CC)CCN(C(=O)CCCCCCCCCCCCCCC)CC1`, the GI50 in the experiment with PC-3 is 370 nM; in the experiment with NUGC-3, 270 nM; in the experiment on MDA-MB-231 it was 680 nM; with ACHN it was 500 nM; in the experiment with HCT-15 it was 1330 nM; in the experiment with NCI-H23 it was 880 nM. The result in experiment [1] was Active.

Turning to `CCCCCCCCCCCCCCCC(=O)N1CC[N+](C)(Cc2ccccc2)CC1`, the GI50 in the experiment on PC-3 was determined as 510 nM; in the experiment on NUGC-3 it was 1000 nM; with MDA-MB-231, 1450 nM; in the experiment with ACHN, 1980 nM; in the experiment with HCT-15, 5060 nM; in the experiment with NCI-H23 it was 2050 nM.

In the case of `CCCCCCCCCCCCCCCC(=O)N1CC[N+](C)(CC)CC1`, the GI50 in the experiment with PC-3 was found to be 800 nM; in the experiment with NUGC-3 it was 580 nM; in the experiment with MDA-MB-231 it was 2050 nM; in the experiment with ACHN it was 1890 nM; in the experiment with HCT-15, 1800 nM; with NCI-H23, 3650 nM.

Regarding `CCCCCCCCCCCCCCCCCCCCCC(=O)N1CC[N+](C)(Cc2ccccc2)CC1`, the GI50 in the experiment with PC-3 was 1240 nM; with NUGC-3 it was 1900 nM; in the experiment on MDA-MB-231, 1980 nM; in the experiment with ACHN it was 4740 nM; in the experiment on HCT-15, 2530 nM; with NCI-H23, 2950 nM.

As for `CCCCCCCCCCCC(=O)N1CC[N+](C)(C)CC1`, the figures for the GI50 with PC-3, in the experiment on NUGC-3 and in the experiment on MDA-MB-231 were 580 nM, 1730 nM and 3530 nM, respectively. The GI50 result with ACHN, with HCT-15 and in the experiment with NCI-H23 was “inactive” each time. Further, the outcome in experiment [1] was inactive.

Turning to `CCCCCCCCCC(=O)N1CC[N+](C)(C)CC1`, the GI50 entry in the experiment with PC-3, with NUGC-3, in the experiment with MDA-MB-231, in the experiment on ACHN, in the experiment on HCT-15 and with NCI-H23 was “inactive” in each case. Moreover, the result in experiment [1] was inactive.

For `CCCCCCCCCCCCCCCC(=O)N1CC[N+](C)(C)CC1`, the GI50 in the experiment with PC-3 is 480 nM; with NUGC-3 it was 290 nM; in the experiment with MDA-MB-231 it was 1440 nM; in the experiment with ACHN, 1040 nM; with HCT-15, 580 nM; in the experiment on NCI-H23 it was 2340 nM. Also, the result in experiment [1] was Active.

For `C=CC[N+]1(CC)CCN(C(=O)CCCCCCCCCCCCCCCCCCCCC)CC1`, the GI50 came out at 1470 nM in the experiment with PC-3; 1540 nM with NUGC-3; 2530 nM in the experiment with MDA-MB-231; 3380 nM in the experiment with ACHN; 2780 nM with HCT-15; 3940 nM in the experiment with NCI-H23. Moreover, in experiment [1], the result was Active.

Turning to `CCCCCCCCCCCCCC(=O)N1CC[N+](C)(C)CC1`, the GI50 was 290 nM in the experiment with PC-3; 560 nM in the experiment on NUGC-3; 890 nM in the experiment on MDA-MB-231; 1010 nM in the experiment on ACHN; 850 nM in the experiment on HCT-15; 1580 nM in the experiment on NCI-H23. Moreover, in experiment [1], the result was Active.

Turning to `CCCCCCCCCCCCCCCCCCCCCC(=O)N1CC[N+](C)(CC)CC1`, the GI50 in the experiment on PC-3 was determined as 850 nM; in the experiment with NUGC-3, 1220 nM; in the experiment with MDA-MB-231, 2010 nM; with ACHN, 1900 nM; in the experiment with HCT-15 it was 1690 nM; with NCI-H23, 2600 nM.

Turning to `CCCCCCCCCCCCCCCCCCCC(=O)N1CC[N+](C)(C)CC1`, the GI50 stood at 310 nM with PC-3; 420 nM in the experiment with NUGC-3; 1630 nM in the experiment on MDA-MB-231; 1390 nM in the experiment with ACHN; 540 nM in the experiment with HCT-15; 1740 nM in the experiment on NCI-H23. For the same compound, in experiment [1], the outcome was Active.

In the case of `CCCCCCCCCCCCCCCCCC(=O)N1CC[N+](C)(C)CC1`, the GI50 was 530 nM in the experiment on PC-3; 560 nM with NUGC-3; 1620 nM with MDA-MB-231; 2740 nM in the experiment on ACHN; 810 nM in the experiment with HCT-15; 2700 nM with NCI-H23.

Take `C=CC[N+]1(C)CCN(C(=O)CCCCCCCCCCCCCCC)CC1`: the GI50 entry with PC-3, in the experiment with NUGC-3, in the experiment with MDA-MB-231, with ACHN, with HCT-15 and with NCI-H23 was “inactive” in each case. In addition, the outcome in experiment [1] was Active.

`CCCCCCCCCCCCCCCCCCOP(=O)([O-])OC1CC[N+](C)(C)CC1` [PERIFOSINE]: the GI50 was 440 nM in the experiment on PC-3; 540 nM in the experiment with NUGC-3; 2860 nM with MDA-MB-231; 4560 nM in the experiment on ACHN; 1250 nM in the experiment on HCT-15; 4210 nM in the experiment with NCI-H23.

Turning to `CCCCCCCCCCCCCCCC(=O)N1CC[N+](CC)(Cc2ccccc2)CC1`, the GI50 was 550 nM in the experiment with PC-3; 460 nM with NUGC-3; 1160 nM in the experiment with MDA-MB-231; 920 nM in the experiment on ACHN; 1760 nM with NCI-H23. In addition, the GI50 result in the experiment on HCT-15 is “inactive”.

In the experiment with PC-3, `CCCCCCCCCCCCCCCCCCCCCCCC(=O)N1CC[N+](C)(C)CC1` returned a GI50 of 4790 nM. Besides, the GI50 result in the experiment with NUGC-3, in the experiment on MDA-MB-231, with ACHN, in the experiment on HCT-15 and in the experiment on NCI-H23 was “inactive” throughout. Moreover, in experiment [1], the outcome was inactive.

Consider `CCCCCCCCCCCCCCCCCCCCCC(=O)N1CC[N+](C)(C)CC1`, for which the GI50 was determined as 990 nM in the experiment with PC-3; 1150 nM in the experiment with NUGC-3; 3510 nM with MDA-MB-231; 2390 nM in the experiment with ACHN; 2410 nM with HCT-15; 3000 nM in the experiment on NCI-H23. For the same compound, the result in experiment [1] was inactive.
